Each block holds one molecule with its values, some of them ahead of it.
What was measured:
[1] = Apparent oral bioavailability in Beagle dog at 2 mg/kg; type: ADME, organism-based, Canis lupus familiaris; settings: in vivo, read-out: Fapp
[2] = Apparent oral bioavailability in cynomolgus monkey at 2 mg/kg; type: ADME, organism-based, Macaca fascicularis; settings: in vivo, read-out: Fapp
[3] = biological target: T1, C-X-C chemokine receptor type 3 (Homo sapiens, UniProt P49682); assay: Displacement of [125I]-IP-10 from CXCR3 in presence of 100% human serum
T1 sequence (P49682 whole entry): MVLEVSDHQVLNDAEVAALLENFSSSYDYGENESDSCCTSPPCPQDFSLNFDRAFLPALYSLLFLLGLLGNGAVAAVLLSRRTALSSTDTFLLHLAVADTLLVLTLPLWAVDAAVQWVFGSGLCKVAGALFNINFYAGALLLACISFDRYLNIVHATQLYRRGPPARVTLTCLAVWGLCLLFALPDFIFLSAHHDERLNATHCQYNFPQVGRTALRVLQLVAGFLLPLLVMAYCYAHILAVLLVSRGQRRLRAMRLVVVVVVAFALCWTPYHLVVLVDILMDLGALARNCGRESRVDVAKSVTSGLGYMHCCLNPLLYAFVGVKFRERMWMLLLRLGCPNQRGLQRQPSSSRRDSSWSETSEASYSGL

[4] = Clearance in cynomolgus monkey at 0.5 mg/kg, iv; type: ADME, organism-based, Macaca fascicularis; parameters: dose 0.5 mg/kg, route intravenous; settings: in vivo
Summary of the method: (§1)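 Single intravenous dose in 10% N,N-dimethylacetamide, 10% ethanol, 30% propylene glycol, 50% water: 1 mg/kg mouse; 0.5 mg/kg rat, beagle dog, cynomolgus monkey. Plasma clearance also given as percent of hepatic blood flow.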

[5] = Clearance in mouse at 1 mg/kg, iv; type: ADME, organism-based; parameters: dose 1 mg/kg, route intravenous; settings: in vivo; summary of the method: as §1
PBL [6] = assay: Toxicity in human PBL assessed as chromosomal aberrations at 7.81 to 1000 ug/mL; type: cell-based
Summary of the method: (§2)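 Cultured human peripheral blood lymphocytes exposed at 7.81–1000 μg/mL, with and without S9 metabolic activation; chromosomal aberrations scored.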

[7] = biological target: T1, C-X-C chemokine receptor type 3; assay: Displacement of [125I]-IP-10 from CXCR3
PBL [8] = assay: Toxicity in human PBL assessed as chromosomal aberrations at 7.81 to 1000 ug/mL in the presence of S9; type: cell-based; summary of the method: as §2
[9] = Clearance in Beagle dog at 0.5 mg/kg, iv; type: ADME, organism-based, Canis lupus familiaris; parameters: dose 0.5 mg/kg, route intravenous; settings: in vivo; summary of the method: as §1
[10] = Apparent oral bioavailability in mouse at 5 mg/kg; type: ADME, organism-based; settings: in vivo, read-out: Fapp
[11] = Mean residence time in Beagle dog at 0.5 mg/kg, iv; type: ADME, organism-based, Canis lupus familiaris; parameters: dose 0.5 mg/kg, route intravenous; settings: in vivo; summary of the method: as §1
[12] = Mean residence time in cynomolgus monkey at 0.5 mg/kg, iv; type: ADME, organism-based, Macaca fascicularis; parameters: dose 0.5 mg/kg, route intravenous; settings: in vivo; summary of the method: as §1
[13] = Mean residence time in mouse at 1 mg/kg, iv; type: ADME, organism-based; parameters: dose 1 mg/kg, route intravenous; settings: in vivo; summary of the method: as §1
[14] = Fraction unbound in Beagle dog plasma; type: ADME, cell-free, Canis lupus familiaris
[15] = Volume of distribution at steady state in mouse at 1 mg/kg, iv; type: ADME, organism-based; parameters: dose 1 mg/kg, route intravenous; settings: in vivo, read-out: Vdss; summary of the method: as §1
Blood [16] = assay: Drug level in C57BL/6 mouse blood at 1 mg/kg, sc after 1 hr; type: ADME, organism-based; parameters: dose 1 mg/kg, route subcutaneous; settings: in vivo
Summary of the method: (§3)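 C57BL/6 mice given bleomycin intra-tracheally and dosed subcutaneously by osmotic mini-pump for 6 days; plasma collected to measure drug level, reported 1 h post dose.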

[17] = Volume of distribution at steady state in cynomolgus monkey at 0.5 mg/kg, iv; type: ADME, organism-based, Macaca fascicularis; parameters: dose 0.5 mg/kg, route intravenous; settings: in vivo, read-out: Vdss; summary of the method: as §1
Mus musculus [18] = assay: Inhibition of bleomycin-induced leukocyte migration into lungs in C57BL/6 mouse lung injury model by measuring cell count in bronchoalveolar lavage fluid at 1 mg/kg, sc administered for 6 days; type: functional; settings: route subcutaneous
Summary of the method: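 C57BL/6 mice given one intra-tracheal instillation of bleomycin, 1 mg/kg; compound delivered subcutaneously by osmotic mini-pump from challenge day for 6 days; cells counted in bronchoalveolar lavage on day six.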

Canis familiaris = assay: Hepatic blood flow in Beagle dog at 0.5 mg/kg, iv; type: ADME, organism-based, Canis lupus familiaris, Liver; parameters: dose 0.5 mg/kg, route intravenous; settings: in vivo; summary of the method: as §1
[19] = biological target: T1, C-X-C chemokine receptor type 3; assay: Receptor occupancy of CXCR3 in human whole blood assessed as inhibition of ITAC binding by fluorescence quenching based FACS analysis
[20] = Mean residence time in rat at 0.5 mg/kg, iv; type: ADME, organism-based; parameters: dose 0.5 mg/kg, route intravenous; settings: in vivo; summary of the method: as §1
Cytochrome P450 3A4 = Cytochrome P450 3A4 (Homo sapiens, UniProt P08684); assay: Inhibition of CYP3A4; type: ADME
Sequence of Cytochrome P450 3A4 (P08684 whole entry): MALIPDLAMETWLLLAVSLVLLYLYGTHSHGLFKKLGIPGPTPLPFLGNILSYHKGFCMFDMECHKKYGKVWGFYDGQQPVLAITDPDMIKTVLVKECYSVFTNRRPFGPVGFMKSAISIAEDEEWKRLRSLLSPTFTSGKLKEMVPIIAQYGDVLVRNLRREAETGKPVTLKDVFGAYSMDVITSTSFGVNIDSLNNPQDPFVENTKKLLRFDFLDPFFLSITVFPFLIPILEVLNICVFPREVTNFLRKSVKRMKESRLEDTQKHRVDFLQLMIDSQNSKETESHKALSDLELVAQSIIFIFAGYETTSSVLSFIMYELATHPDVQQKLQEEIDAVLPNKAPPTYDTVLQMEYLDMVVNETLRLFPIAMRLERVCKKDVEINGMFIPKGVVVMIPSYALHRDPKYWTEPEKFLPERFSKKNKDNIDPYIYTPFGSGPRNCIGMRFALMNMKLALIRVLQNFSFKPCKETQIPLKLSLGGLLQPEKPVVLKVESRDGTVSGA

[21] = Volume of distribution at steady state in Beagle dog at 0.5 mg/kg, iv; type: ADME, organism-based, Canis lupus familiaris; parameters: dose 0.5 mg/kg, route intravenous; settings: in vivo, read-out: Vdss; summary of the method: as §1
[22] = biological target: T2, C-X-C chemokine receptor type 3 (Mus musculus, UniProt O88410); assay: Receptor occupancy of CXCR3 in mouse whole blood assessed as inhibition of ITAC binding by fluorescence quenching based FACS analysis
T2 sequence (O88410 whole entry): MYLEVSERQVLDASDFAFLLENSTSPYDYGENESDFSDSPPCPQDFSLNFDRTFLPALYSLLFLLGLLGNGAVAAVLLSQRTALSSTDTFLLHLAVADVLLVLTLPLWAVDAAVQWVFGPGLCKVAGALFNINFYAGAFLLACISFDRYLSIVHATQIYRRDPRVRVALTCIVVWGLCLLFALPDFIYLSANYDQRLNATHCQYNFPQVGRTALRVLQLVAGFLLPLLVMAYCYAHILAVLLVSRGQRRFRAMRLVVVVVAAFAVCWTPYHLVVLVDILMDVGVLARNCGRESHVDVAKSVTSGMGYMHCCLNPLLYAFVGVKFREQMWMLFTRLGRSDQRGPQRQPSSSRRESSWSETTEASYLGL

Rattus norvegicus [23] = assay: Clearance in rat at 0.5 mg/kg, iv; type: ADME, organism-based; parameters: dose 0.5 mg/kg, route intravenous; settings: in vivo; summary of the method: as §1
[24] = Half life in rat at 0.5 mg/kg, iv; type: ADME, organism-based; parameters: dose 0.5 mg/kg, route intravenous; settings: in vivo; summary of the method: as §1
Rattus norvegicus [25] = assay: Hepatic blood flow in rat at 0.5 mg/kg, iv; type: ADME, organism-based, Liver; parameters: dose 0.5 mg/kg, route intravenous; settings: in vivo; summary of the method: as §1
[26] = Fraction unbound in rat plasma; type: ADME, cell-free
Blood [27] = assay: Drug level in C57BL/6 mouse blood at 3 mg/kg, sc after 1 hr; type: ADME, organism-based; parameters: dose 3 mg/kg, route subcutaneous; settings: in vivo; summary of the method: as §3
[28] = Fraction unbound in mouse plasma; type: ADME, cell-free
[29] = Apparent oral bioavailability in rat at 2 mg/kg; type: ADME, organism-based; settings: in vivo, read-out: Fapp
Cytochrome P450 2D6 = Cytochrome P450 2D6 (Homo sapiens, UniProt P10635); assay: Inhibition of CYP2D6; type: ADME
Sequence of Cytochrome P450 2D6 (P10635 whole entry): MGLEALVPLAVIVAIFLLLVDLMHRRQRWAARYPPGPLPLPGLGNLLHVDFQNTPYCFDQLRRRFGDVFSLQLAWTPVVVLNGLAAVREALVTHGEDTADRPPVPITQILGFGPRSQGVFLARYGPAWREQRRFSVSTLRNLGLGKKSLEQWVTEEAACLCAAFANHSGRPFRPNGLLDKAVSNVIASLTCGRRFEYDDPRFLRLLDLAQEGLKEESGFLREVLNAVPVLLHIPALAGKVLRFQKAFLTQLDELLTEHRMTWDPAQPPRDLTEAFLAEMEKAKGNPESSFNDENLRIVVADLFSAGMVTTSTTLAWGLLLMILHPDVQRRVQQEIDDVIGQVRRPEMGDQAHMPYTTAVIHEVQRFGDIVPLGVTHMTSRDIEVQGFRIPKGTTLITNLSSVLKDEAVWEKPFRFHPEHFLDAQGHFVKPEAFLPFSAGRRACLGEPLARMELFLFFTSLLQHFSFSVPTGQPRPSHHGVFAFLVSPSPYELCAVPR

[30] = Half life in cynomolgus monkey at 0.5 mg/kg, iv; type: ADME, organism-based, Macaca fascicularis; parameters: dose 0.5 mg/kg, route intravenous; settings: in vivo; summary of the method: as §1
Blood [31] = assay: Drug level in C57BL/6 mouse blood at 10 mg/kg, sc after 1 hr; type: ADME, organism-based; parameters: dose 10 mg/kg, route subcutaneous; settings: in vivo; summary of the method: as §3
Mus musculus [32] = assay: Hepatic blood flow in mouse at 1 mg/kg, iv; type: ADME, organism-based, Liver; parameters: dose 1 mg/kg, route intravenous; settings: in vivo; summary of the method: as §1
[33] = Half life in mouse at 1 mg/kg, iv; type: ADME, organism-based; parameters: dose 1 mg/kg, route intravenous; settings: in vivo; summary of the method: as §1
Cynomolgus monkey = assay: Hepatic blood flow in cynomolgus monkey at 0.5 mg/kg, iv; type: ADME, organism-based, Macaca fascicularis, Liver; parameters: dose 0.5 mg/kg, route intravenous; settings: in vivo; summary of the method: as §1
[34] = Half life in Beagle dog at 0.5 mg/kg, iv; type: ADME, organism-based, Canis lupus familiaris; parameters: dose 0.5 mg/kg, route intravenous; settings: in vivo; summary of the method: as §1
[35] = Fraction unbound in cynomolgus monkey plasma; type: ADME, cell-free, Macaca fascicularis
[36] = Volume of distribution at steady state in rat at 0.5 mg/kg, iv; type: ADME, organism-based; parameters: dose 0.5 mg/kg, route intravenous; settings: in vivo, read-out: Vdss; summary of the method: as §1

- bioavailability [1]: 1.6%
- bioavailability [2]: 1%
- IC50 [3]: 12 nM
- clearance [4]: 21.7 mL/min/kg
- clearance [5]: 8.17 mL/min/kg
- IC50 [7]: 8 nM
- clearance [9]: 8.33 mL/min/kg
- bioavailability [10]: 17%
SMILES: C[C@H](c1nc2ncccc2c(=O)n1-c1ccc(C#N)cc1)N(CC1CCS(=O)(=O)CC1)C(=O)Cc1ccc(F)c(C(F)(F)F)c1
- Activity (PBL [6]): Non-toxic
- Activity (PBL [8]): Non-toxic

- MRT [11]: 1.2 h
- bioavailability [1]: 69%
- bioavailability [2]: 13%
- MRT [12]: 1.7 h
- MRT [13]: 0.7 h
- clearance [4]: 12.3 mL/min/kg
- clearance [5]: 5.83 mL/min/kg
- clearance [9]: 16.7 mL/min/kg
- bioavailability [10]: 17%
SMILES: CCS(=O)(=O)CCN(C(=O)Cc1ccc(F)c(C(F)(F)F)c1)[C@H](C)c1nc2ncccc2c(=O)n1-c1ccc(C#N)cc1
- Activity (PBL [6]): Toxic
- Activity (PBL [8]): Toxic

- IC50 [3]: 22 nM
- IC50 [7]: 7 nM
SMILES: C[C@H](c1nc2ncccc2c(=O)n1-c1ccc(F)cc1)N(CC1CCS(=O)(=O)CC1)C(=O)Cc1ccc(C(F)(F)F)c(F)c1
- Activity (PBL [6]): Non-toxic
- Activity (PBL [8]): Non-toxic

- fraction unbound [14]: 0.015
- Vd [15]: 0.48 L/kg
- Drug uptake (Blood [16]): 1.3 µM
- Vd [17]: 1.2 L/kg
- MRT [11]: 1.1 h
- QH (Canis familiaris): 82%
- IC50 [19]: 9.8 nM
- MRT [20]: 3.5 h
- bioavailability [1]: > 100%
- IC50 (Cytochrome P450 3A4): > 10000 nM
- Vd [21]: 1.4 L/kg
- bioavailability [2]: 44%
- IC50 [22]: 200 nM
- MRT [12]: 8.7 h
- CL (Rattus norvegicus [23]): 8.17 mL/min/kg
- half-life [24]: 4 h
- MRT [13]: 3.9 h
- QH (Rattus norvegicus [25]): 3%
- IC50 [3]: 12 nM
- clearance [4]: 2 mL/min/kg
- clearance [5]: 2.17 mL/min/kg
- fraction unbound [26]: 0.061
- Drug uptake (Blood [27]): 3.4 mg/kg
- fraction unbound [28]: 0.007
- bioavailability [29]: 69%
- IC50 [7]: 6 nM
- IC50 (Cytochrome P450 2D6): > 10000 nM
- half-life [30]: 9 h
- Drug uptake (Blood [31]): 5.6 mg/kg
- QH (Mus musculus [32]): 3%
- half-life [33]: 4 h
- QH (Cynomolgus monkey): 3%
- half-life [34]: 1 h
- fraction unbound [35]: 0.037
- Vd [36]: 1.9 L/kg
- clearance [9]: 25 mL/min/kg
- bioavailability [10]: 45%
SMILES: C[C@H](c1nc2ncccc2c(=O)n1-c1ccc(Cl)cc1)N(CC1CCS(=O)(=O)CC1)C(=O)Cc1ccc(F)c(C(F)(F)F)c1
- EC (Mus musculus [18]): 1 mg/kg
- Activity (PBL [6]): Non-toxic
- Activity (PBL [8]): Non-toxic

- IC50 [3]: 14 nM
- IC50 [7]: 7 nM
SMILES: CCOc1ccc(-n2c([C@@H](C)N(Cc3ccc[n+]([O-])c3)C(=O)Cc3ccc(OC(F)(F)F)cc3)nc3ncccc3c2=O)cc1

SMILES: CCS(=O)(=O)CCN(C(=O)Cc1ccc(F)c(C(F)(F)F)c1)[C@H](C)c1nc2ccccn2c(=O)c1-c1ccc(C#N)cc1
- Activity (PBL [6]): Toxic
- Activity (PBL [8]): Toxic

Source: ChEMBL document CHEMBL1938274, “Discovery of potent and specific CXCR3 antagonists” (Bioorg Med Chem Lett, 2012)
